Assay results reported in ChEMBL document CHEMBL2069211, “Busseihydroquinones A-D from the roots of Pentas bussei” (J Nat Prod, 2012).
The source made the active and inactive calls. The rule behind the calls is not given here.

Experiments:
Plasmodium falciparum [1] = test: Antiplasmodial activity against chloroquine-sensitive Plasmodium falciparum D6 by SYBR green I-based assay; format: functional, organism-based
Method in brief: (§1)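 Drug susceptibility is measured with the SYBR Green I-based in vitro malaria assay. Chloroquine and mefloquine run alongside as reference drugs. IC50 is the mean of at least 3 independent experiments.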

Plasmodium falciparum [2] = test: Antiplasmodial activity against chloroquine-resistant Plasmodium falciparum W2 by SYBR green I-based assay; format: functional, organism-based; method in brief: as §1
[3] = Toxicity against human MCF7 cells incubated for 48 hrs by PrestoBlue cell viability reagent based assay; conditions: read-out: LD50
Method in brief: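 MCF-7 cells are grown in DMEM with 10% FBS, 2 mM L-glutamine and penicillin/streptomycin at 37 °C in 5% CO2. They are seeded for exponential growth and preincubated 24 h. Drug or DMSO vehicle (0.1% or 1.0% v/v) is then added for 48 h. PrestoBlue absorbance is read at 570 nm (600 nm reference). Viability is expressed as % of vehicle, six replicates, with repeated independent experiments.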

[4] = Selectivity index, ratio of LD50 for human MCF7 cells to IC50 for chloroquine-sensitive Plasmodium falciparum D6; format: toxicity, cell-based; conditions: read-out: Selectivity Index
Method in brief: (§2)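 The selectivity index is the MCF-7 LD50 (48 h PrestoBlue assay) divided by the P. falciparum IC50 (SYBR Green I assay) for the same strain.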

[5] = Selectivity index, ratio of LD50 for human MCF7 cells to IC50 for chloroquine-resistant Plasmodium falciparum W2; format: toxicity, cell-based; conditions: read-out: Selectivity Index; method in brief: as §2
Escherichia coli = test: Antimicrobial activity against Escherichia coli at 0.1 mg/disc incubated for 24 to 72 hrs by disc diffusion assay; format: functional, organism-based
Method in brief: (§3)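 Paper discs loaded with sample are laid on seeded agar plates, in triplicate under sterile conditions. Incubation is at 37 °C for E. coli, S. aureus and C. albicans, and at 25 °C for A. niger. Streptomycin (bacteria) and nystatin (fungi) serve as standards at 0.1 mg/100 μL. Sample solvents serve as controls.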

Staphylococcus aureus = test: Antimicrobial activity against Staphylococcus aureus at 0.1 mg/disc incubated for 24 to 72 hrs by disc diffusion assay; format: functional, organism-based; method in brief: as §3
Candida albicans = test: Antimicrobial activity against Candida albicans at 0.1 mg/disc incubated for 24 to 72 hrs by disc diffusion assay; format: functional, organism-based; method in brief: as §3
Aspergillus niger = test: Antimicrobial activity against Aspergillus niger at 0.1 mg/disc incubated for 24 to 72 hrs by disc diffusion assay; format: functional, organism-based; method in brief: as §3

For `COC(=O)c1cc(OC)c2cc(O)c3c(c2c1O)C=CC(C)(CCC=C(C)C)O3` (racemic), the IC50 (Plasmodium falciparum [1]) was 30.6 µM, the IC50 (Plasmodium falciparum [2]) was 85 µM and the CC50 at 48 h [3] was 86.4 µM. The selectivity ratio [4] was 2.83, the selectivity ratio [5] was 1.02 and the “inhibition zone (IZ)” value (Escherichia coli) was “inactive”. The “inhibition zone (IZ)” value (Staphylococcus aureus) was “inactive”, the “inhibition zone (IZ)” value (Candida albicans) was “inactive” and the “inhibition zone (IZ)” value (Aspergillus niger) was “inactive”.

In the case of `COc1cc(C(=O)O)c(O)c2ccc3c(c12)C=CC(C)(CCC=C(C)C)O3` (racemic) [BUSSEIHYDROQUINONE C], the IC50 (Plasmodium falciparum [1]) is reported as 32.6 µM, the IC50 (Plasmodium falciparum [2]) is reported as 60.1 µM and the CC50 at 48 h [3] is reported as over 272 µM. For the same compound, the selectivity ratio [4] was over 8.32, the selectivity ratio [5] was over 4.52 and the “inhibition zone (IZ)” value (Escherichia coli) was “inactive”. For the same compound, the “inhibition zone (IZ)” value (Staphylococcus aureus) was “inactive”, the “inhibition zone (IZ)” value (Candida albicans) was “inactive” and the “inhibition zone (IZ)” value (Aspergillus niger) was “inactive”.

In the case of `COc1cc(C(=O)O)c(O)c2ccc3c(c12)C=C1/C(=C(\C)C=O)CCC1(C)O3` (racemic) [BUSSEIHYDROQUINONE D], the IC50 (Plasmodium falciparum [1]) is reported as 19.6 µM, the IC50 (Plasmodium falciparum [2]) is reported as 80.1 µM and the CC50 at 48 h [3] is reported as over 262 µM. The selectivity ratio [4] was over 13.4, the selectivity ratio [5] was over 3.27 and the “inhibition zone (IZ)” value (Escherichia coli) was “inactive”. The “inhibition zone (IZ)” value (Staphylococcus aureus) was “inactive”, the “inhibition zone (IZ)” value (Candida albicans) was “inactive” and the “inhibition zone (IZ)” value (Aspergillus niger) was “inactive”.

With `COC(=O)c1cc(OC)c2cc(OC)c(OC)c(O)c2c1O` [BUSSEIHYDROQUINONE A] the IC50 (Plasmodium falciparum [1]) was 36 µM, the IC50 (Plasmodium falciparum [2]) was 144 µM and the CC50 at 48 h [3] was 304 µM. The selectivity ratio [4] was 8.44, the selectivity ratio [5] was 2.11 and the “inhibition zone (IZ)” value (Escherichia coli) was “inactive”. For the same compound, the “inhibition zone (IZ)” value (Staphylococcus aureus) was “inactive”, the “inhibition zone (IZ)” value (Candida albicans) was “inactive” and the “inhibition zone (IZ)” value (Aspergillus niger) was “inactive”.

With `COc1cc(C(=O)O)c(O)c2ccc3c(c12)C=CC(C)(C)O3` [BUSSEIHYDROQUINONE B] the IC50 (Plasmodium falciparum [1]) was 27.8 µM, the IC50 (Plasmodium falciparum [2]) was 126 µM and the CC50 at 48 h [3] was 374 µM. For the same compound, the selectivity ratio [4] was 13.4, the selectivity ratio [5] was 2.96 and the “inhibition zone (IZ)” value (Escherichia coli) was “inactive”. For the same compound, the “inhibition zone (IZ)” value (Staphylococcus aureus) was “inactive”, the “inhibition zone (IZ)” value (Candida albicans) was “inactive” and the “inhibition zone (IZ)” value (Aspergillus niger) was “inactive”.

`OC(c1cc(C(F)(F)F)nc2c(C(F)(F)F)cccc12)C1CCCCN1` (stereo unspecified) [MEFLOQUINE] showed an IC50 (Plasmodium falciparum [1]) of 0.029 µM.
